Screens: PubChem BioAssay, several laboratories
MEKK2 WT-MEK5: raises or lowers MEK5 binding to wildtype human MEKK2 PB1 domain; binding response (% of control), % at 10 µM; bead flow cytometry, Alexa488-MEK5 binding to MEKK2 WT; actives lie on both sides; Q9Y2U5; 1.1% of 290,000 active; in the data active = binding response below about 67% or above about 130%
IMP-1 inh: inhibitors of Pseudomonas aeruginosa IMP-1 metallo-beta-lactamase; purified IMP-1, nitrocefin hydrolysis, epi-absorbance fluorescence; inhibition, % at 5.6 µM; 0.45% of 290,000 active; AID 1556;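 active = inhibition above the mean plus 3 SD of all compounds in the same screening run, cut at about 4.5% in these data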
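Material – recombinant IMP-1 enzyme, purified · Amount – IMP-1 0.2 nM before substrate addition · Medium – HEPES buffer pH 7.1 with ZnSO4 and Brij 35 · Timing – 25 °C, 15 min preincubation, 25 min reaction · Measured by – plate fluorescence quenching by hydrolysis product, ex 480/em 530 nm · Read-out – percent enzyme inhibition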
MEKK2mut PB1 HTS: signal of MEK5 binding to mutant human MEKK2 PB1 domain. bead flow cytometry, Alexa488-MEK5 binding to MEKK2 mutant. percent response, % at 10 µM. 0.35% of 290,000 active; in the data active = percent response above about 24%, passing the limit was not always enough
MEKK3 PB1 HTS: raises or lowers MEK5 binding to the human MEKK3 PB1 domain; Q99759; bead-based flow cytometry, Alexa488-MEK5 binding to MEKK3; actives lie on both sides; 0 = blocked by unlabeled MEK5, 100 = vehicle; 1.4% of 290,000 active; binding response (% of control), % at 10 µM;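 active = binding response more than 3 SD above or below the average of its plate-row segment, actives on both sides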;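 also: Alexa488 bead fluorescence after subtracting the streptavidin-only scavenger bead signal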
Target sequence (Q99759 whole entry, looked up, the tested form may be a part): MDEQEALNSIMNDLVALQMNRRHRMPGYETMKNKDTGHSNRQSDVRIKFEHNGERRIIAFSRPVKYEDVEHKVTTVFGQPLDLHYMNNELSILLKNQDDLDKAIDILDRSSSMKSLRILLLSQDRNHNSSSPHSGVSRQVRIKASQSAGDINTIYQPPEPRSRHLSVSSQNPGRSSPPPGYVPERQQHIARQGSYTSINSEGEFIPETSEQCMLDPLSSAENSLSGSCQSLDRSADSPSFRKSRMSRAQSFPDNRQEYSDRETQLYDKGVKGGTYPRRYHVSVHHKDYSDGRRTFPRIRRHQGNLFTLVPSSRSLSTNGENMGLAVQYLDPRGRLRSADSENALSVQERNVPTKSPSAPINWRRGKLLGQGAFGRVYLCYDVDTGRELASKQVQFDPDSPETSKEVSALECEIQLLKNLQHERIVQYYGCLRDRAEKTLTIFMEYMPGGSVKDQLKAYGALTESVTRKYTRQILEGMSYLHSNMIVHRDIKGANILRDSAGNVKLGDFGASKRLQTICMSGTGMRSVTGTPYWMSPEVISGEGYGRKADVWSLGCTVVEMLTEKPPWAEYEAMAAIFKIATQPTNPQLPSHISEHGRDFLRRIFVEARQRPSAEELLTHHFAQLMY
VIM-2 inh: inhibitors of Pseudomonas aeruginosa VIM-2 metallo-beta-lactamase; AID 1527; inhibition, % at 5.6 µM; purified VIM-2, nitrocefin hydrolysis, epi-absorbance fluorescence; 0.89% of 290,000 active;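 active = inhibition above the mean of all tested compounds plus 3 SD, cutoff set per screening run, cut at about 7.5% in these data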;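 also: red hydrolysis product quenches plate fluorescence so inhibitors raise well fluorescence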
Numbers stand for hits; . = inactive; / = no result given; + = active, no number; [ ] = another dose, or the depositor's remark. Only some compounds are listed: those with a hit (about 3.4% of all), similar ones and a draw of the others.

SMILES	MEKK2 WT-MEK5	IMP-1 inh	MEKK2mut PB1 HTS	MEKK3 PB1 HTS	VIM-2 inh
CN(CCC#N)c1ccc(/C=C(\C#N)c2ccccn2)cc1	.	25	.	.	.
CCNc1oc(-c2cccc3ccccc23)nc1C#N	.	.	.	.	.
Cc1cc(C)nc(SCC(=O)c2ccc(F)c(C)c2)n1	.	.	.	.	.
Fc1ccc(CSc2ccc3nnc(-c4ccccn4)n3n2)cc1	.	.	.	.	9.3
Oc1cccc(C(O)CNCc2ccc(OCc3ccc(Cl)cc3Cl)cc2)c1 (stereo not drawn)	155	.	.	.	.
CC(=O)Nc1c(O)nc(SCC(=O)Nc2c(C)cccc2C)[nH]c1=O	.	7.3	.	.	.
CCC1CCCCN1CCCNC(=O)c1ccc(/C=C2/Sc3ccccc3NC2=O)cc1 (stereo not drawn)	151	.	.	.	.
COC(=O)c1cc(OC)c(OC)cc1NC(=O)Nc1ccc(OC)cc1	.	.	.	.	.
CCOC(=O)/C(N=Nc1sc(C(=O)OC)c(C)c1C(=O)OCC)=C(\O)CCl	.	4.7	.	.	.
CC(C)(C)c1cc(CNC2CS(=O)(=O)C[C@@H]2O)cc(C(C)(C)C)c1O (stereo partly drawn)	.	7.3	.	.	.
C=CCn1cc(/C=C/c2cc[n+](C)cc2)c2ccccc21	.	7.8	.	.	10.3
O=C(CSc1ccc2nnc(-c3cccs3)n2n1)N1CCCC1	.	.	.	.	8.1
COc1ccccc1/C=C/C=N/NC(=O)c1ccco1	.	.	.	.	.
CCCCOc1cccc(C(=O)N(Cc2cccs2)C2CCS(=O)(=O)C2)c1 (stereo not drawn)	.	.	.	.	.
O=C(O)c1cccc2cc(-c3ccccc3)oc(=O)c12	.	4.8	.	.	.
COc1ccc(-c2c[n+](CC(=O)c3ccccc3)c3n2CCCCC3)cc1	.	.	.	.	.
COc1cc(C(Nc2ccccn2)c2ccc3ccc(C)nc3c2O)cc(OC)c1O (stereo not drawn)	.	.	.	.	.
Cc1ccc(S(=O)(=O)NC(CC(=O)N2CCc3ccccc32)c2ccco2)cc1 (stereo not drawn)	.	.	.	.	.
Cc1ccc2oc(=O)c3cc(C(=O)NCCCN4CCCC(C)C4)sc3c2c1 (stereo not drawn)	136	.	.	.	11
CCOC(=O)C(/C(C)=N/NC(=O)c1ccccc1[N+](=O)[O-])C(C)C (stereo not drawn)	.	.	.	.	.
COc1ccc(NC(=O)N2CC(C)OC(C)C2)cc1OC (stereo not drawn)	.	.	.	.	.
Cc1nc(NCc2cccnc2)c2c3c(sc2n1)CC(C)CC3 (stereo not drawn)	.	.	.	.	9.9
O=C(NC12CC3CC(CC(C3)C1)C2)OCCNC1CCCCC1	.	4.5	.	.	.
CN(C)CCCNc1c2ccccc2nc2ccccc12	.	.	.	.	12
COc1ccc(/C=C2/Sc3ccc(C(=O)NCCN4CCCCCC4)cc3NC2=O)cc1	281	.	71	.	.
SMILES	MEKK2 WT-MEK5	IMP-1 inh	MEKK2mut PB1 HTS	MEKK3 PB1 HTS	VIM-2 inh
N#CC1=C(N)Oc2n[nH]c(-c3cccs3)c2C1c1cccs1 (stereo not drawn)	.	.	.	.	8.2
COc1ccc(-n2cnnc2SCC(=O)Nc2cc(S(=O)(=O)N3CCCCC3)ccc2C)cc1	.	.	.	.	.
CCCN1CCN(CCCNC(=O)c2cc3c(=O)oc4ccc(C)cc4c3s2)CC1	.	.	.	.	12
O=C(NC1(C(F)(F)F)NC(=O)N(C2CCCCC2)C1=O)C1CC1 (stereo not drawn)	.	.	.	.	.
COC(=O)[C@@H]1C[C@@]2(O)[C@H](O)[C@H](O)[C@H](O)C[C@H]2N1Cc1ccccc1OS(=O)(=O)c1ccc(C)cc1	.	/	.	.	/
O=C1CSC(c2ccccc2F)N1c1cc(Cl)ccc1O (stereo not drawn)	.	.	.	.	.
Cc1ccc(S(=O)(=O)c2cc3c(=O)n4ccccc4nc3n(CCCN3CCOCC3)c2=N)cc1C	.	.	.	.	10
CCCCN1C(=O)C2ON(c3ccccc3C)C(c3ccco3)C2C1=O (stereo not drawn)	.	.	.	.	.
Cc1cc2ncn(S(=O)(=O)N3CCOCC3)c2cc1C	.	4.5	.	.	.
Cc1ccc(S(=O)(=O)Cc2ccc(C(=O)NC3CCCCCC3)o2)cc1	.	.	.	.	.
